Converted amounts (≈) assume the structure as drawn. The source made the active and inactive calls. The rule behind the calls is not given here.
Tests used:
[1] = tested on: Trypanosoma brucei rhodesiense; assay: Antitrypanosomal activity against bloodstream form of Trypanosoma brucei rhodesiense STIB 900 assessed as parasite growth inhibition incubated for 24 to 48 hrs followed by 72 hrs recovery by Alamar blue assay; assay type: functional
[2] = molecular target: Procathepsin L (Homo sapiens, UniProt P07711); assay: Inhibition of human CatL using Cbz-Phe-Arg-AMC as substrate measured over 30 mins by fluorimetric method
Sequence of Procathepsin L (P07711 whole entry): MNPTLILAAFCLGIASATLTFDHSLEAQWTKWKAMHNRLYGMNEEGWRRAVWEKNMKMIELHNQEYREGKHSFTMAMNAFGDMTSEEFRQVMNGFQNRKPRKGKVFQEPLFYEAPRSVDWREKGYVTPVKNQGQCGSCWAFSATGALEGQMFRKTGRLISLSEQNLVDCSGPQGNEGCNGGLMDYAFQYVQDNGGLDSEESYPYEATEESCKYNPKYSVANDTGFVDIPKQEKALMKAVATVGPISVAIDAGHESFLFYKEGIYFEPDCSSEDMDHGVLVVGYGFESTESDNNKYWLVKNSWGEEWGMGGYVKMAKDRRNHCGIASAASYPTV

[3] = tested on: Trypanosoma brucei rhodesiense; assay: Antitrypanosomal activity against bloodstream form of Trypanosoma brucei rhodesiense STIB 900 assessed as parasite growth inhibition after 72 hrs by Alamar blue assay; assay type: functional; conditions: Trypanosoma brucei, STIB 900, 72 h
Outline: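 T. b. rhodesiense STIB900 bloodstream trypomastigotes; cell-growth inhibition read by Alamar blue; IC50 as average of at least 2 measurements.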

[4] = tested on: L6; assay: Cytotoxicity against rat L6 cells after 72 hrs by Alamar blue assay; assay type: cell-based; conditions: Rattus norvegicus, L6, 72 h
Outline: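 Rat skeletal myoblast L6 cells, growth inhibition; IC50 as average of at least 2 measurements.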

[5] = molecular target: Rhodesain (Trypanosoma brucei rhodesiense) (UniProt Q95PM0); assay: Inhibition of Trypanosoma brucei rhodesiense rhodesain at 20 uM using Cbz-Phe-Arg-AMC as substrate by fluorimetric method relative to control
Sequence of Rhodesain (Trypanosoma brucei rhodesiense) (Q95PM0 1-450): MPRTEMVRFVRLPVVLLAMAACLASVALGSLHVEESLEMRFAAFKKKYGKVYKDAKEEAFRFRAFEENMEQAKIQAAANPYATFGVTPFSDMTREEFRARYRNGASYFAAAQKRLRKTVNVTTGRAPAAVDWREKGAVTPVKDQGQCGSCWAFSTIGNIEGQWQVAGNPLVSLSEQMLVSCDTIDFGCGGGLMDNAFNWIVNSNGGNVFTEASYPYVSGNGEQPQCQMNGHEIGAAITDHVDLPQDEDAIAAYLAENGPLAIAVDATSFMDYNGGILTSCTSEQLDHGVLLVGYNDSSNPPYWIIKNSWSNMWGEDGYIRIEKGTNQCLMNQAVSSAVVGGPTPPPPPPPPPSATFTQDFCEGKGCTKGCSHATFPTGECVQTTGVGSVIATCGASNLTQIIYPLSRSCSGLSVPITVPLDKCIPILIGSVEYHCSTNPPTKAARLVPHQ

[6] = molecular target: Rhodesain (Trypanosoma brucei rhodesiense, UniProt Q95PM0); assay: Inhibition of Trypanosoma brucei rhodesiense rhodesain using Cbz-Phe-Arg-AMC as substrate by fluorimetric method
Sequence of Rhodesain (Q95PM0 whole entry): as the sequence (Q95PM0 1-450) above
Outline: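 Fluorescence-based protease assay. IC50 was converted to Ki by the Cheng-Prusoff equation. Values are the average of two measurements, each run in duplicate.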

[7] = Selectivity index, ratio of Ki for human CatL to Ki for Trypanosoma brucei rhodesiense rhodesain
Outline: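 Ki from IC50 via Cheng–Prusoff in fluorescence-based protease assay; index = Ki(hCatL)/Ki(RD); Ki as average of two measurements, each in duplicate.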

[8] = Selectivity index, ratio of IC50 for rat L6 cells to IC50 for bloodstream form of Trypanosoma brucei rhodesiense STIB 900; assay type: toxicity; conditions: L6 cells, read-out: Ratio IC50
Outline: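 Ratio of L6 cell IC50 to T. b. rhodesiense STIB900 trypomastigote IC50.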

[9] = tested on: MDR1; assay: Efflux ratio of permeability across pig LLC-PK1 cells expressing human MDR1 at 1 uM after 3.5 hrs by LC-MS/MS analysis; assay type: ADME, cell-based, Sus scrofa
Outline: (§1)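 Porcine kidney LLC-PK1 cells stably transfected with human ABCB1 (MDR1) or mouse Abcb1a (Mdr1a). Cells were grown with 10% FCS and 100 ng/mL colchicine and seeded on permeable inserts, then assayed on day 4. Compound was added at 1 μM to the apical or basolateral side, and transport was run in both directions in triplicate at 37 °C, 5% CO2. Donor and receiver were sampled at 3.5 h and quantified by LC–MS/MS. Lucifer yellow was used as the monolayer tightness control.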

[10] = tested on: Mdr1a; assay: Efflux ratio of permeability across pig LLC-PK1 cells expressing mouse Mdr1a at 1 uM after 3.5 hrs by LC-MS/MS analysis; assay type: ADME, cell-based, Sus scrofa; outline: as §1
[11] = tested on: Trypanosoma brucei brucei; assay: Antitrypanosomal activity against Trypanosoma brucei brucei TC 221 assessed as parasite growth inhibition after 72 hrs by Alamar blue assay; assay type: functional; conditions: TC 221, 72 h
[12] = tested on: Trypanosoma brucei rhodesiense; assay: Antitrypanosomal activity against bloodstream form of Trypanosoma brucei rhodesiense STIB 900 infected in NMRI mouse assessed as reduction of parasitemia at 25 mg/kg, ip bid administered for 4 consecutive days starting 3 days post infection measured 24 hrs post last dose; assay type: functional, organism-based
Outline: (§2)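 Mice infected with T. b. rhodesiense STIB900 (acute model); dosing from day 3 post-infection on four consecutive days, 25 mg kg⁻¹ i.p. twice daily, 0.1 mL/10 g; three infected-untreated controls; parasitaemia monitored by tail-snip blood smears twice weekly for two weeks, then weekly to day 60; relapse day recorded post-infection.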

[13] = Drug uptake in bloodstream form of Trypanosoma brucei rhodesiense STIB 900 infected NMRI mouse blood at 25 mg/kg, ip bid administered for 4 consecutive days starting 3 days post infection measured at 1 hr post last dose; assay type: ADME, organism-based; conditions: read-out: Drug uptake
[14] = Drug uptake in bloodstream form of Trypanosoma brucei rhodesiense STIB 900 infected NMRI mouse blood at 25 mg/kg, ip bid administered for 4 consecutive days starting 3 days post infection measured at 4 hrs post last dose; assay type: ADME, organism-based; conditions: read-out: Drug uptake
[15] = Drug uptake in bloodstream form of Trypanosoma brucei rhodesiense STIB 900 infected NMRI mouse blood at 25 mg/kg, ip bid administered for 4 consecutive days starting 3 days post infection measured at 16 hrs post last dose; assay type: ADME, organism-based; conditions: read-out: Drug uptake
[16] = Octanol-water intrinsic distribution co-efficient, log D of the compound at 100 uM at pH 7.4 after 16 to 22 hrs by CAMDIS assay; assay type: physicochemical
Outline: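 Distribution between octanol and aqueous buffer at pH 7.4, CAMDIS carrier-mediated system.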

[17] = Solubility of the compound at pH 6.5 by LYSA; assay type: physicochemical; conditions: buffer
Outline: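 Lyophilisation solubility assay at pH 6.5.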

[18] = Effective permeability of the compound after 15 hrs by PAMPA; assay type: physicochemical; conditions: read-out: Peff
[19] = molecular target: Cytochrome P450 3A4 (Homo sapiens, UniProt P08684); assay: Inhibition of CYP3A4 in human liver microsomes using DBF as substrate by fluorescence assay; assay type: ADME
Sequence of Cytochrome P450 3A4 (P08684 whole entry): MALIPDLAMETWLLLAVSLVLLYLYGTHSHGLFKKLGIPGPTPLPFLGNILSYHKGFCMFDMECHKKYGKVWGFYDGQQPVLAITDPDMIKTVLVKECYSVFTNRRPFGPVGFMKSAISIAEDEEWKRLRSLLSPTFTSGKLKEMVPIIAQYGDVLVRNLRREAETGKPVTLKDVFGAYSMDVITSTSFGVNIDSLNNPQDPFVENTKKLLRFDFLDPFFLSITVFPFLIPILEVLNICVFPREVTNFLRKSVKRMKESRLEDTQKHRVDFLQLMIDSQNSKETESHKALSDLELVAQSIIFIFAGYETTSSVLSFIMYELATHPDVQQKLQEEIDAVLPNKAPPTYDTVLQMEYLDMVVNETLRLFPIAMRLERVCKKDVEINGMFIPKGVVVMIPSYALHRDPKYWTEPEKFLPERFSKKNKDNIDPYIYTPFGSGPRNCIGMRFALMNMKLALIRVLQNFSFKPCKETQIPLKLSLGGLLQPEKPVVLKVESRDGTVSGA

[20] = molecular target: Cytochrome P450 2D6 (Homo sapiens, UniProt P10635); assay: Inhibition of CYP2D6 in human liver microsomes using AMMC as substrate by fluorescence assay; assay type: ADME
Sequence of Cytochrome P450 2D6 (P10635 whole entry): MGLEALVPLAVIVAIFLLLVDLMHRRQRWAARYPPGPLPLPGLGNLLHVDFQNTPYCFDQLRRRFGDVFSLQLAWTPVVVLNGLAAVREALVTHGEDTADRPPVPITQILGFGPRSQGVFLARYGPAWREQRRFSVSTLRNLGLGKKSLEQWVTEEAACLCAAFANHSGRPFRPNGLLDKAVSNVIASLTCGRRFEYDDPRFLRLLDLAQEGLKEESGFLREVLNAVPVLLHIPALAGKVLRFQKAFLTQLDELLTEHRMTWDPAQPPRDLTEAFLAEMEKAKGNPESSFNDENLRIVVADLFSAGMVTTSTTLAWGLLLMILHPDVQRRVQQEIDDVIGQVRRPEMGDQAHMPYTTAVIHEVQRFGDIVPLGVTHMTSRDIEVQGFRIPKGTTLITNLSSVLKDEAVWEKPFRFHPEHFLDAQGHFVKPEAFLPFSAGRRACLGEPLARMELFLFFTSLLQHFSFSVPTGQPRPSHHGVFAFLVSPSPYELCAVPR

[21] = molecular target: Cytochrome P450 2C9 (Homo sapiens, UniProt P11712); assay: Inhibition of CYP2C9 in human liver microsomes using MFC as substrate by fluorescence assay
Sequence of Cytochrome P450 2C9 (P11712 whole entry): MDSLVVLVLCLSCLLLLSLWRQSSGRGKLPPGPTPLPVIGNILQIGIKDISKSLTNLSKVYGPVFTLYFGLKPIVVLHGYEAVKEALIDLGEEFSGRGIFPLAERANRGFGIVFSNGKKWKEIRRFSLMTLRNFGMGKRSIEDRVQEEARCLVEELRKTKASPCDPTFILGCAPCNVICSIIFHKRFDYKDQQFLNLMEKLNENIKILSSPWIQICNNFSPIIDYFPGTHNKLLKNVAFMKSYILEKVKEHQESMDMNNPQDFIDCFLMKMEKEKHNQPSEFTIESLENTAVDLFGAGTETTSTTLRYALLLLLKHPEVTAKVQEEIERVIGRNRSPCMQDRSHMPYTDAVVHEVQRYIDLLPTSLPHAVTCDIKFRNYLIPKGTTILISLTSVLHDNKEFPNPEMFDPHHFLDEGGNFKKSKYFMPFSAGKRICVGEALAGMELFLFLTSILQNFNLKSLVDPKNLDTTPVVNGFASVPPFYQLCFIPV

[22] = Half life in C57BL/6J mouse administered via iv as bolus dose by LC-MS/MS analysis; assay type: ADME, organism-based; conditions: in vivo
Outline: (§3)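 Male adult C57BL/6J mice, single i.v. bolus in N-methylpyrrolidinone/40% aqueous hydroxypropyl-γ-cyclodextrin (30/70); blood at 5, 15, 30 min, 1, 2, 4, 8 h; plasma by centrifugation, stored −20 °C; LC–MS/MS; non-compartmental analysis.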

[23] = Clearance in C57BL/6J mouse administered via iv as bolus dose by LC-MS/MS analysis; assay type: ADME, organism-based; conditions: in vivo; outline: as §3
[24] = Volume of distribution at steady state in C57BL/6J mouse administered via iv as bolus dose by LC-MS/MS analysis; assay type: ADME, organism-based; conditions: in vivo, read-out: Vdss; outline: as §3
[25] = Ratio of drug level in brain to plasma in C57BL/6J mouse administered via iv as bolus dose by LC-MS/MS analysis
[26] = Plasma concentration in rat at 3 mg/kg administered via infusion over 30 mins; assay type: ADME, organism-based; conditions: iv
Outline: (§4)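 Rats given 3 mg kg⁻¹ by infusion over 30 min, then sacrificed; plasma, brain and CSF concentrations measured; ratios to plasma derived; average of three independent measurements.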

[27] = Drug uptake in rat brain at 3 mg/kg administered via infusion over 30 mins; assay type: ADME, organism-based; conditions: iv, read-out: Drug uptake; outline: as §4
[28] = Drug uptake in rat cerebrospinal fluid at 3 mg/kg administered via infusion over 30 mins; assay type: ADME, organism-based; conditions: iv, read-out: Drug uptake; outline: as §4
[29] = Ratio of drug level in rat brain to plasma at 3 mg/kg administered via infusion over 30 mins; conditions: iv
[30] = Ratio of drug level in rat CSF to plasma at 3 mg/kg administered via infusion over 30 mins; conditions: iv
[31] = tested on: Trypanosoma brucei rhodesiense; assay: Antitrypanosomal activity against bloodstream form of Trypanosoma brucei rhodesiense STIB 900 infected in NMRI mouse assessed as days required to prevent relapse of trypanosome at 25 mg/kg, ip bid administered for 4 consecutive days starting 3 days post infection; assay type: functional; outline: as §2
[32] = tested on: Trypanosoma brucei rhodesiense; assay: Antitrypanosomal activity against bloodstream form of Trypanosoma brucei rhodesiense STIB 900 infected in NMRI mouse assessed as mouse survival at 25 mg/kg, ip bid administered for 4 consecutive days starting 3 days post infection (reference value: 13 days); assay type: functional
Outline: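 T. b. rhodesiense STIB900 acute mouse infection model. Dosing was 25 mg/kg i.p. twice daily for 4 consecutive days, starting 3 days post-infection, at 0.1 mL/10 g. Three infected mice served as untreated controls without vehicle. Parasitaemia was followed by tail-blood smears twice weekly for two weeks, then weekly to day 60. Relapse day and mean survival days were recorded.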

[33] = molecular target: Cathepsin B (Homo sapiens, UniProt P07858); assay: Inhibition of human cathepsin B
[34] = molecular target: T1, Cathepsin K (Homo sapiens, UniProt P43235); assay: Inhibition of human cathepsin K
T1 sequence (P43235 whole entry): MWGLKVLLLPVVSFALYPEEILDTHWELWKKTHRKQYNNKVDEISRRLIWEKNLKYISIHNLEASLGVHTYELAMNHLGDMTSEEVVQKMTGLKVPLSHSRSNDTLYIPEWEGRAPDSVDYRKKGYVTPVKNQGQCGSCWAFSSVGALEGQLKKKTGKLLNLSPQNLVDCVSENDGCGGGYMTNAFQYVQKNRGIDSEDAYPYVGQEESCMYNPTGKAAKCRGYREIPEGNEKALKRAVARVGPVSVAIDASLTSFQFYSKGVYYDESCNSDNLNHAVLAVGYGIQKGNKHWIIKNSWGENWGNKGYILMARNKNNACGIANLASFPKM

[35] = molecular target: Cathepsin S (Homo sapiens, UniProt P25774); assay: Inhibition of human cathepsin S
Sequence of Cathepsin S (P25774 whole entry): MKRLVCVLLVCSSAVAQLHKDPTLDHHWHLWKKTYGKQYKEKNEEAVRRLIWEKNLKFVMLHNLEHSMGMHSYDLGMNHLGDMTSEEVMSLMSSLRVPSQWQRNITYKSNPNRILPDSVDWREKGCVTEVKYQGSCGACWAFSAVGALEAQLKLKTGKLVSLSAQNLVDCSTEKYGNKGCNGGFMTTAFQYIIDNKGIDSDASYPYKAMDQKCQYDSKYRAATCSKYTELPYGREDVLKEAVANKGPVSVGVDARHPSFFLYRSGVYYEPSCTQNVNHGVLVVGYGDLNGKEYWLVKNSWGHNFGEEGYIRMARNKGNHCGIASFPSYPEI

[36] = molecular target: T2, Cathepsin L2 (Homo sapiens, UniProt O60911); assay: Inhibition of human cathepsin V
T2 sequence (O60911 whole entry): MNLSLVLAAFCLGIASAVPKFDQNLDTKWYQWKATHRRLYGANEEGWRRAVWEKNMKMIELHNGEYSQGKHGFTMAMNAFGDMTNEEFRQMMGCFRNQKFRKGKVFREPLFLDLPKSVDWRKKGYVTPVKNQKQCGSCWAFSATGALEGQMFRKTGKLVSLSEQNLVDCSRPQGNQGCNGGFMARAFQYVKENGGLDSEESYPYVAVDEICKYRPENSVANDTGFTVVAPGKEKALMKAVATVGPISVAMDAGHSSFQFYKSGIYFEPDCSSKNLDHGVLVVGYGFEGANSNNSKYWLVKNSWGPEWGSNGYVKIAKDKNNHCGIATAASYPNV

Structure (SMILES): N#CC1(NC(=O)[C@@H]2Cc3ccc(c(Cl)c3)OC/C=C/COc3c(F)cc(F)cc3C(=O)N2)CC1
- growth inhibition (GI) [1]: Active

Structure (SMILES): N#CC1(NC(=O)[C@@H]2Cc3ccc(c(-c4cc[nH]n4)c3)OCCCCOc3cc(C(F)(F)F)ccc3C(=O)N2)CC1
- Ki [2]: 1.36 µM
- IC50 [3]: 0.14 µM
- IC50 [4]: > 100 µM
- inhibition [5]: 45%

Structure (SMILES): N#CC1(NC(=O)[C@@H]2Cc3ccc(c(Cl)c3)OC/C=C/CCn3nc(cc3C3CC3)C(=O)N2)CC1
- Ki [6]: 0.0172 µM
- Ki [2]: 0.0025 µM
- Ratio Ki [7]: 0.1
- IC50 [3]: 0.005 µM
- IC50 [4]: 60.6 µM
- selectivity ratio [8]: 12100
- growth inhibition (GI) [1]: Active

Structure (SMILES): N#CC1(NC(=O)[C@@H]2Cc3ccc(c(Cl)c3)OCCCCOc3cc4c(cc3C(=O)N2)CCCC4)CC1
- Ki [6]: 0.026 µM
- Ki [2]: 0.003 µM
- efflux ratio at 3.5 h, 1 µM [9]: 26
- efflux ratio at 3.5 h, 1 µM [10]: 38
- IC50 [11]: 0.001 µM

Structure (SMILES): CSc1ccc2c(c1)C(=O)N[C@H](C(=O)NC1(C#N)CC1)Cc1ccc(c(Cl)c1)OC/C=C/CO2
- Activity [12]: inactive
- concentration at 1 h [13]: 951 ng/mL
- concentration at 4 h [14]: 66.4 ng/mL
- concentration at 16 h [15]: < 10 ng/mL

Structure (SMILES): N#CC1(NC(=O)[C@@H]2Cc3ccc(c(Cl)c3)OCCCCOc3cc(C(F)(F)F)ccc3C(=O)N2)CC1
- logD at 100 µM [16]: 3.7
- solubility [17]: 12 µg/mL (≈ 23 µM)
- Ki [6]: 0.011 µM
- Ki [2]: 0.01 µM
- Papp at 15 h [18]: 0.4 ×10⁻⁶ cm/s
- IC50 [19]: 43 µM
- IC50 [20]: 11 µM
- IC50 [21]: 16 µM
- half-life [22]: 2.7 h
- clearance [23]: 79 mL/min/kg
- Vd [24]: 7.2 L/kg
- Kp [25]: < 0.5
- efflux ratio at 3.5 h, 1 µM [9]: 26
- efflux ratio at 3.5 h, 1 µM [10]: 53
- Activity [12]: Active
- concentration at 0.5 h [26]: 404 ng/mL
- concentration at 0.5 h [27]: 256 ng/g
- concentration at 0.5 h [28]: 2.3 ng/mL
- Kp at 0.5 h [29]: 0.7
- Kp at 0.5 h [30]: 0.006
- IC50 [1]: 0.01 µM
- Time [31]: 10.2 days
- Survival [32]: 16.3 days
- concentration at 1 h [13]: 237 ng/mL
- concentration at 4 h [14]: 15.1 ng/mL
- concentration at 16 h [15]: 4.8 ng/mL
- IC50 [11]: 0.004 µM
- IC50 [33]: 9 µM
- IC50 [34]: ≥ 25 µM
- IC50 [35]: 2.7 µM
- IC50 [36]: 1.04 µM

Structure (SMILES): N#CC1(NC(=O)[C@@H]2Cc3ccc(c(Cl)c3)OC/C=C/Cn3c(=O)c(cc4cc(Cl)ccc43)C(=O)N2)CC1 (mixture of isomers)
- Ki [6]: 0.299 µM
- Ki [2]: 0.274 µM
- Ratio Ki [7]: 0.9
- IC50 [3]: 0.008 µM
- IC50 [4]: 16.2 µM
- selectivity ratio [8]: 2020

Structure (SMILES): N#CC1(NC(=O)[C@@H]2Cc3ccc(c(Cl)c3)OC/C=C/COc3cc(C(F)(F)F)ccc3C(=O)N2)CC1
- Ki [6]: 0.0202 µM
- Ki [2]: 0.0024 µM
- Ratio Ki [7]: 0.1
- IC50 [3]: 0.002 µM
- IC50 [4]: 37 µM
- selectivity ratio [8]: 18500
- growth inhibition (GI) [1]: Active

From ChEMBL document CHEMBL4043299, “Repurposing a Library of Human Cathepsin L Ligands: Identification of Macrocyclic Lactams as Potent Rhodesain and Trypanosoma brucei Inhibitors” (J Med Chem, 2018)
